# Compounds with a hit are over-represented: about 3.5% of the library has one in this group of screens.
# RGS4 pot: potentiators or activators of RGS4; AID 463111; B-score at 10 µM; 0.92% of 310,000 active; HEK293 M3R/inducible RGS4, carbachol calcium flux Fluo4; active compounds read low;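 active = B-score of the integrated calcium signal more than 4 SD below the library mean, with starting fluorescence not abnormally high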;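 note: negative B-score means reduced calcium response which marks RGS4 activation or potentiation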
#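 Assay system: Inducible-RGS4 HEK293 cells carrying M3 receptor | Schedule: Compound preincubation 20 min at room temperature before agonist | Signal: Kinetic calcium fluorescence imaging with Fluo4-AM dye, 2 µM | Read-out basis: B score from integrated fluorescence ratio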
# MrgX1 antagonist: antagonists of human MrgX1 receptor; B-score at 10 µM; Q96LB2; MRGX1-HEK293 calcium flux, Fluo-4, BAM8-22 antagonism; active compounds read low; 1.3% of 310,000 active;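 active = calcium-response B-score plate-corrected more than 3 library SD below zero, starting fluorescence within 5 deviations, no agonist response on first addition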;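 note: peak minus trough fluorescence over baseline after final BAM8-22 challenge near maximal dose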
# Target sequence (Q96LB2 whole entry, looked up): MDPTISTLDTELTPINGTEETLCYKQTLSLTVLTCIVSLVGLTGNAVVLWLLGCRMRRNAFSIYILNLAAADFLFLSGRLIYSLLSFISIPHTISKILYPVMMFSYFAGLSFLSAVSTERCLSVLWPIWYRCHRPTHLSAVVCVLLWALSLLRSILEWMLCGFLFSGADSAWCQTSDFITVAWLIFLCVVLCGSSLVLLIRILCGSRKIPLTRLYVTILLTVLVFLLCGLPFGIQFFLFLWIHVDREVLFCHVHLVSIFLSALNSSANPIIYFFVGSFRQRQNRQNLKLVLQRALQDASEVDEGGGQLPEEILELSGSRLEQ
# MrgX1 agonist: activates human MrgX1 receptor signaling; B-score at 10 µM; AID 588627; MrgX1-HEK293 cells, Fluo-4 calcium fluorescence, agonist mode; active compounds read high; 0.44% of 310,000 active;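 active = calcium response B-score plate-corrected fluorescence ratio at least 3 library SD, with starting fluorescence B-score inside 5 SD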
#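 Material: MrgX1-expressing HEK293 cells / Dosing: compound as first of three additions / Incubation: overnight seeding, then 1 h dark dye loading / Signal: Fluo-4 NW calcium fluorescence / Evaluation: B-scored fluorescence response ratio / Benchmarks: positive and negative control wells on each plate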
# RGS4 inh: inhibitors of human RGS4; P49798; HEK293 M3R/RGS4 inducible, Fluo-4 calcium flux; active compounds read high; triggered by carbachol at its EC20; B-score at 10 µM; 0.45% of 310,000 active; AID 463165;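 active = B-score, a plate-corrected calcium signal, over three deviations above library mean, with baseline fluorescence within five deviations of library mean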;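 note: RGS4 expression induced by doxycycline in cells with stable M3 receptor; B-score is computed from the integrated fluorescence ratio over baseline after carbachol; higher B-score means a larger calcium signal and so more RGS4 inhibition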
# Target sequence (P49798 whole entry, looked up): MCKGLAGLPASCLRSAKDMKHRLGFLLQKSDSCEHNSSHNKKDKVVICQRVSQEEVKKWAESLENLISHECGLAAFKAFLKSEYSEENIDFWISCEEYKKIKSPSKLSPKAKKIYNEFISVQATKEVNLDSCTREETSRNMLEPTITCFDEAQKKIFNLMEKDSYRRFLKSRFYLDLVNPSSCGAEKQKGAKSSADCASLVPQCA
# MrgX1 PAM: human MrgX1 positive allosteric modulation, primary screen; Q96LB2; MrgX1-HEK293, Fluo-4 calcium flux, FDSS; active compounds read high; B-score at 10 µM; 0.63% of 310,000 active;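 active = plate-corrected calcium response at least 3 library SD above typical, normal starting fluorescence, not activating the receptor alone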;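 note: compound read alongside a low EC10 to EC30 dose of BAM8-22 agonist; peak minus trough fluorescence over baseline measured at the second addition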
# A number is an active result; i = inactive; nt = no result shown.
SMILES,RGS4 pot,MrgX1 antagonist,MrgX1 agonist,RGS4 inh,MrgX1 PAM
O=C(c1cn(Cc2ccccc2F)c2ncccc12)C(F)(F)F,i,i,i,i,i
CCOC(=O)c1c(C)n(Cc2ccccc2)c2ccc(OCC(O)CNC(C)(C)C)cc12 (stereo not drawn),i,-4.7,i,i,i
O=[N+]([O-])c1cc(-c2ccc([As](=O)(O)O)cc2)ccc1[As](=O)(O)O,i,i,i,i,i
O=P(Nc1cccc(F)c1)(Oc1ccccc1F)Oc1ccccc1F,-8.2,i,i,i,i
CCOc1cc2c(cc1OCC)-n1cccc1C(c1ccccc1F)NC2 (stereo not drawn),i,i,i,i,i
C=CCn1c(O)c(C(C)=NC2CCN(Cc3ccccc3)CC2)c(=O)[nH]c1=O,i,i,i,i,i
CC1CCC(NCCc2ccc3c(c2)OCO3)CC1 (stereo not drawn),-7,i,i,i,i
Cc1ccc(-c2cc(-c3ccc(C)cc3)[n+](-c3ccc(C(=O)[O-])cc3)c(-c3ccc(C)cc3)c2)cc1,i,i,i,i,i
CC1=C2[C@@H]3OC(=O)[C@H](C)C3CC[C@@]2(C)C=CC1=O (stereo partly drawn),i,i,i,i,i
Cc1cccc(NP(=O)(Oc2ccccc2F)Oc2ccccc2F)c1,-7.8,i,i,i,i
COC(=O)C1C2c3ccccc3OC1(C)N=c1s/c(=C/c3cn(C)nc3C)c(=O)n12 (stereo not drawn),i,i,i,i,7.1
O=C(Nc1ccccc1)OC1CN=C(N[N+](=O)[O-])NC1 (stereo not drawn),i,-5.7,i,i,i
O=C1NC(=O)N(c2ccccc2)C(=O)/C1=C\c1ccc([N+](=O)[O-])s1,i,i,i,i,i
Cn1c(=O)c2c(nc(N/N=C/c3c(O)n(-c4ccccc4)c(=S)[nH]c3=O)n2C)n(C)c1=O,i,i,i,i,i
O=C1NC(=O)C(=Cc2ccc(N3CCOCC3)o2)C(=O)N1,-7.6,i,i,i,i
Cc1ccc(-c2cc(-c3ccccc3)cc(-c3ccccc3)[n+]2-c2ccccc2)cc1,-7.6,i,31,i,i
CN1C(=O)C(=Cc2ccc(N3CCOCC3)o2)C(=O)N(C)C1=O,i,i,i,i,i
O=C(/C=C/c1ccc(F)cc1)NC(=S)N1C[C@H]2C[C@H](C1)c1cccc(=O)n1C2,i,i,i,i,i
CC(C)(O)[C@H]1O[C@H]2CC[C@@]3(C)[C@@](O)(CC[C@H]4Cc5c([nH]c6ccccc56)[C@@]43C)C2=CC1=O,i,-4.6,i,i,i
CCCC(=O)N(C)C1=Nc2ccc(Cl)cc2C(c2ccccc2)=[N+]([O-])C1,i,i,i,i,i
CC(C)(C#CC(=O)O)OOC(c1ccccc1)(c1ccccc1)c1ccccc1,i,i,i,i,i
COC(=O)C1=Nc2ccccc2/C1=C\c1c(O)n(-c2cc(OC)ccc2OC)c(=O)[nH]c1=O,i,i,i,i,i
CC(=O)OC1CC[C@]2(C#N)[C@H]3CC[C@]4(C)[C@H](C5C=CC(=O)O5)CCC4(O)C3CCC2(O)C1 (stereo partly drawn),i,i,i,i,i
Fc1ccc(C(OCCN2CCCC2)c2ccc(Br)cc2)cc1 (stereo not drawn),-9.8,i,i,i,i
Cc1nc2ccccc2c(=O)n1/N=C/c1cc(Br)cc(Br)c1O,i,-8.6,i,i,i
SMILES,RGS4 pot,MrgX1 antagonist,MrgX1 agonist,RGS4 inh,MrgX1 PAM
Cc1ncc(CN2CCCC(C(=O)c3sccc3C)C2)s1 (stereo not drawn),i,i,i,i,i
CN1C[C@H](CO)C=C2c3cccc4[nH]cc(c34)C[C@H]21,i,i,36,i,i
CC(C)NP(=O)(NC(C)C)OP(=O)(NC(C)C)NC(C)C,nt,i,i,nt,i
CCN1C[C@]2(OC(=O)c3ccccc3NC(C)=O)CCC(OC)C34C5C[C@H]6C(OC)[C@]5(O)[C@](O)(C[C@@H]6OC)C(C[C@@H]32)[C@H]14 (stereo partly drawn),i,i,i,i,i
O=[N+]([O-])c1ccc(N2CCCNCC2)c2ncccc12,-8.1,i,i,i,i
CN1CCN(Cc2cc(C(C)(C)C)c(O)c(C(C)(C)C)c2)CC1,i,-5.2,i,i,i
Cc1c(C)c2ccc(OCC(=O)N3C[C@H]4C[C@@H](C3)c3cccc(=O)n3C4)c(C)c2oc1=O,-8.7,i,i,i,i
Clc1ccc(C[n+]2c(-c3ccccc3)cc(-c3ccccc3)cc2-c2ccccc2)cc1,-8.1,-6.9,i,i,i
CN(C)c1ccc(-[n+]2c(-c3ccccc3)cc(-c3ccccc3)cc2-c2ccccc2)cc1,-9,nt,nt,i,nt
CC1N=C(c2ccccc2Cl)c2cc(Br)ccc2NC1=O (stereo not drawn),i,i,i,i,i
CCCNC(=O)c1c(N)n(CC2CCCO2)c2nc3ccccc3nc12 (stereo not drawn),i,i,i,i,i
OCC[N+]12CCC(CC1)C(C(O)(c1ccccc1)c1ccccc1)C2 (stereo not drawn),i,i,i,i,i
CCCCCCOc1ccc(CN2CCN(CC)CC2)cc1,-7.1,i,i,i,i
CCC(C)n1c(O)c(/C=N/N2CCOCC2)c(=O)[nH]c1=S (stereo not drawn),i,i,i,i,i
C=CCn1c(O)c(C(CC)=Nc2ccc(N(C)C)cc2)c(=O)[nH]c1=O,i,i,i,i,i
Cc1ccc(Cn2cc(C=O)c(-c3ccc(F)cc3)n2)cc1,i,i,i,i,7.6
CCOP(=O)(C#Cc1ccccc1)C(O)c1ccc(Br)cc1 (stereo not drawn),i,i,i,i,17
O=C(COc1ccc2ccc(=O)oc2c1)N1CCC(C(=O)O)(c2ccccc2)CC1,i,i,i,i,i
CC[n+]1c(/C=C/N(C)c2ccccc2)sc2ccc(Cl)cc21,-9.5,i,i,i,i
COc1ccc(C(CNC(=O)c2ccc3c(c2)CCC3)N(C)C)cc1 (stereo not drawn),i,i,i,i,i
c1ccc(-c2cc(-c3ccccc3)[n+](-c3ccccc3)c(-c3ccccc3)c2)cc1,-7.8,i,i,i,15
CCOC(=O)C1(CCCc2ccccc2)CCN(C2CCCC2)CC1,-7,i,i,i,i
O=C(Cn1cc(C=C2C(=O)NC(=O)NC2=O)c2ccccc21)NCC1CCCO1 (stereo not drawn),i,i,i,i,i
CCN(CC)S(=O)(=O)c1ccc(NN=C(C#N)C#N)cc1,i,-7.4,i,i,i
CCC(C)n1c(O)c(C=NCC2CCCO2)c(=O)[nH]c1=S (stereo not drawn),-10,i,i,i,i
SMILES,RGS4 pot,MrgX1 antagonist,MrgX1 agonist,RGS4 inh,MrgX1 PAM
Cc1cc(/C=C2/C(=O)NC(=O)N(Cc3ccco3)C2=O)c(C)n1-c1ccccc1O,i,i,i,i,9.6
CCOC(=O)c1ccc(-[n+]2c(-c3ccccc3)cc(-c3ccccc3)cc2-c2ccccc2)cc1,i,i,28,i,i
CCOC(=O)C1=C(N)Oc2ccccc2C12C(=O)N(CC(=O)OC)C(CC(=O)OC)=C2C(=O)OC (stereo not drawn),i,i,i,i,i
CCCCCCC(Cl)(Cn1ccnc1)c1ccccc1 (stereo not drawn),i,i,i,i,i
C[C@H]1[C@@H](c2ccccc2)O[C@@H](c2ccccc2Br)N1C,i,i,i,i,i
Cc1c(Br)c(=O)oc2cc(OCC(=O)N3C[C@H]4C[C@@H](C3)c3cccc(=O)n3C4)ccc12,-7.5,i,i,i,i

# Source: PubChem BioAssay
